pIC50: −log10 of the molar value.
Key:
FM3A = assay: Cytotoxicity against mouse FM3A0 cells after 2 days; type: functional, cell-based; conditions: 48 h
[1] = Inhibition of bovine tubulin polymerization; parameters: species or system Bos taurus
Outline: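 Purified bovine brain tubulin (10 μM) in glutamate buffer was preincubated with varying compound concentrations at 30 °C, then cooled to 0 °C. GTP was added and the mixture warmed to 30 °C in a recording spectrophotometer. Assembly was followed by turbidity.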

K562 [2] = assay: Cell cycle arrest in human K562 cells assessed as accumulation at G1 phase at 26 nM after 24 hrs by flow cytometry; type: functional
Outline: (§1)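 K562 leukaemia cells were cultured for 24 h with compound at one fixed concentration. DNA content per cell was measured by the standard propidium iodide procedure and flow cytometry. Proportions of cells in the sub-G0–G1 (apoptotic), G0–G1, S and G2–M peaks were compared with an untreated control.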

L1210 = assay: Cytotoxicity against mouse L1210 cells after 2 days; type: functional, cell-based; conditions: L1210, 48 h
Outline: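 Cells were incubated with the compounds at 37 °C for two days, then counted on a Coulter counter. IC50 is the concentration that inhibits cell proliferation by 50%.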

K562 [3] = assay: Cell cycle arrest in human K562 cells assessed as accumulation at S phase at 26 nM after 24 hrs by flow cytometry; type: functional; outline: as §1
K562 [4] = assay: Cell cycle arrest in human K562 cells assessed as accumulation at G2 phase at 26 nM after 24 hrs by flow cytometry; type: functional; outline: as §1
[5] = Cytotoxicity against human Molt4/C8 cells after 2 days; conditions: MOLT-4, 48 h
Bos taurus = species on record: Bos taurus; assay: Displacement of [3H]colchicine from bovine tubulin at 5 uM
Outline: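 Reaction mixtures held 1 μM bovine brain tubulin, 5 μM [3H]colchicine and 5 μM test compound. Inhibition of radiolabelled colchicine binding to tubulin is expressed as percent inhibition.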

HeLa = assay: Cytotoxicity against human HeLa cells after 2 days; type: functional, cell-based; conditions: 48 h
K562 [6] = assay: Cell cycle arrest in human K562 cells assessed as accumulation at sub-G0/G1 phase at 26 nM after 24 hrs by flow cytometry; type: functional; outline: as §1

pIC50 [1]: 6.26
Activity (Bos taurus): 97%
Structure (SMILES): COc1ccc2c(C)c(C(=O)c3cc(OC)c(OC)c(OC)c3)oc2c1
pIC50 (FM3A): 7.57
Activity (K562 [2]): 2.19%
pIC50 (L1210): 7.62
Activity (K562 [3]): 16.62%
Activity (K562 [4]): 81.19%
pIC50 [5]: 7.72
pIC50 (HeLa): 8.49
Activity (K562 [6]): 4.9%

Reference: ChEMBL document CHEMBL1152591, “Design, synthesis and structure-activity relationship of 2-(3',4',5'-trimethoxybenzoyl)-benzo[b]furan derivatives as a novel class of inhibitors of tubulin polymerization” (Bioorg Med Chem, 2009)
